Assay outcomes deposited in PubChem by several laboratories.
PfGluPho inh – PfG6PD (Plasmodium falciparum) enzyme inhibition | actives 0.78% (n = 350,000) | PfGluPho enzyme, NADPH resazurin-diaphorase fluorescence | inhibition, % at 20 µM;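 active means inhibition reaching at least a set limit at 20 µM in the primary screen, cut at about 59% in these data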;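 further: 0% = DMSO wells with substrate and 100% = DMSO wells lacking glucose-6-phosphate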
MC4R ag barr – activates human MC4R beta-arrestin recruitment; activation, % at 8.9 µM; U2OS MC4R beta-arrestin complementation, luminescence; percent of melanotan II response, DMSO zero; actives 0.98% (n = 360,000);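 active means activation above a per-plate cutoff, the mean activation of sample wells on that plate plus 3 SD, cut at about 8% in these data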
B2AR ag – agonists of human beta-2 adrenergic receptor inducing internalization; actives 0.43% (n = 340,000); response, % (no concentration beside the values); Am2.2-beta2AR cells, FAP receptor internalization, flow cytometry; AID 504454;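 active means response above a set limit, near 3 SD of response in nonfluorescent compounds, cut at about 42% in these data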
MC4R antag cAMP – blocks human MC4R cAMP signaling; inhibition, % at 6.5 µM; AID 540295; MC4R-expressing cells, MTII-stimulated cAMP, LANCE TR-FRET; actives 0.48% (n = 360,000); P32245;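 active means inhibition above its plate's cutoff, the mean of tested wells on that plate plus 3 SD, cut at about 29% in these data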;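 further: 0% = Melanotan II alone and 100% = Melanotan II plus saturating MCL0020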
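material = U2OS cells stably expressing human melanocortin 4 receptor (MC4R) | also added = Melanotan II challenge | dosing = single nominal compound dose of 6.5 µM | detection = TR-FRET with Eu-cAMP and labeled anti-cAMP, 671 nm | replication = singlicate | timing = compound 30 min, challenge 1 h, detection 1 h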
ABHD5 PLIN5 PPI – inhibitors of human ABHD5-perilipin-5 interaction; Q00G26+Q8WTS1; actives 0.78% (n = 360,000); inhibition, % at 4 µM; Split G. princeps luciferase complementation, luminescence, 4 h; AID 602281;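 active means inhibition above the mean inhibition across every tested compound plus 3 SD, cut at about 22% in these data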;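 further: 0% = DMSO only wells and the 100% control is not disclosed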
MC4R barr conf – human MC4R beta-arrestin agonism confirmation. shares compounds with MC4R ag barr. U2OS MC4R beta-arrestin recruitment, luminescence; scaled DMSO 0%, Melanotan II 100%. activation, % at 8.9 µM. actives 31% (n = 2,400);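 active means mean activation across replicates above the hit cutoff set in the earlier primary screen, cut at about 8% in these data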
MOR-DOR barr ag – OPRM1-OPRD1 heterodimer agonism counter-screen; shares compounds with MC4R ag barr; activation, % at 9.2 µM; AID 602194; actives 5.8% (n = 2,400); U2OS PathHunter beta-arrestin, beta-gal luminescence; percent of deltorphin B response, DMSO zero;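 active means mean activation across replicates exceeds the hit threshold derived in the earlier primary screen, cut at about 18% in these data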;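 further: 100% = deltorphin B at 0.9 µM final and 0% = DMSO alone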
Target sequence (P35372 whole entry, looked up): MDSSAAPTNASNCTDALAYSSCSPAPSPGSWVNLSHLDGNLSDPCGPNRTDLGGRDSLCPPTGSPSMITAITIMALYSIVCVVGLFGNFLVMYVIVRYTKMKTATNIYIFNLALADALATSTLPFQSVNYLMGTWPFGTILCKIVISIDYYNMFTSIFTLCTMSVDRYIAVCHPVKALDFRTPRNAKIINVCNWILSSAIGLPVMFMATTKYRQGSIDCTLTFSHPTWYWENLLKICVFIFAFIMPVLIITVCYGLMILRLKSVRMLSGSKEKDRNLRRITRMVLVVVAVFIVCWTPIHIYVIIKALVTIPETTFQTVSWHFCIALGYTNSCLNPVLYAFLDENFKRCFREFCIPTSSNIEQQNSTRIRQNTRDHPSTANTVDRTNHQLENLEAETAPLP
Target sequence (P41143 whole entry, looked up): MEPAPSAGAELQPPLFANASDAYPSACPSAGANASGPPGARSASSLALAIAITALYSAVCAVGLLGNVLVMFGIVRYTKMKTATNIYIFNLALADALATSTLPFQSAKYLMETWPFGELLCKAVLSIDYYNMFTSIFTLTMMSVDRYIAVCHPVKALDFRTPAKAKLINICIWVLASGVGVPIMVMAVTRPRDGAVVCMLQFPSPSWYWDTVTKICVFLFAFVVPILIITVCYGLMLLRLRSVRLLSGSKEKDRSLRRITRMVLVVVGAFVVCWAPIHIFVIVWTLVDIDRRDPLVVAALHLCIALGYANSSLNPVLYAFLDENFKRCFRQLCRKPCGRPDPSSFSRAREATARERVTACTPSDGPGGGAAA
Starred values were filed as active, the others as inactive; . = no result shown. In the library only some 3% were active in any assay of this set; here they are far more common.

SMILES | PfGluPho inh | MC4R ag barr | B2AR ag | MC4R antag cAMP | ABHD5 PLIN5 PPI | MC4R barr conf | MOR-DOR barr ag
Cc1ccc(CNC(=O)CCC(=O)n2ncc3cc(C)ccc32)cc1 | -6 | 2 | 1 | 5 | 8 | . | .
COc1cc(/C=C2/C(=N)N3C=CSC3=NC2=O)ccc1OCCCOc1ccccc1C | -6 | 17* | -2 | -29 | 10 | 12* | 11
CCCCC(CC)Cn1c(N)c(C#N)c2nc3ccccc3nc21 (configuration not stated) | 12 | 17* | -2 | -6 | 1 | 19* | 15
Cc1cc(C)nc(NS(=O)(=O)c2ccc(NC(=O)c3ccco3)cc2)n1 | -3 | -2 | -6 | 2 | 2 | . | .
Cc1cccc(C)c1NC(=O)c1cn(-c2ccccc2)nc1-c1ccccc1 | -17 | 9.9* | -20 | 20 | -9 | 1 | 6
O=S(=O)(NCC(c1ccc2c(c1)OCO2)N1CCN(c2ccccc2)CC1)c1ccccc1 (configuration not stated) | 8 | -1 | -1 | 9 | -11 | . | .
O=C(Nc1ccc(-c2nc3ccccc3[nH]2)cc1)c1ccccc1NS(=O)(=O)c1ccc(F)cc1 | -37 | 15* | 14 | 25 | -2 | 6 | 2
O=C(CN1CCN(c2ccccc2)CC1)Nc1nnc(-c2ccccc2)s1 | -13 | 5 | 9 | 3 | -3 | . | .
COc1ccccc1OCCNC(=O)c1ccc(C)o1 | 18 | 0 | 3 | 3 | 10 | . | .
S=c1[nH]nc(-c2ccco2)n1/N=C/c1ccc(Cl)cc1 | 5 | -3 | 6 | 0 | 0 | . | .
O=C(COc1ccc2ccc(=O)oc2c1)Nc1ccc(N2CCCCC2)cc1 | 6 | 16* | 2 | 5 | -4 | 9.1* | 9
C=C(C)C(=O)Nc1cccc(C2=NOC3(C2)C[C@@H](C(N)=O)N(C(=O)/C=C/C=C/C)C3)c1 (some centres not stated) | 28 | 0 | 5 | 11 | 2 | . | .
CCOC(=O)C(=CNc1ccc2c(c1)nnn2-c1ccc(Cl)cc1)C(=O)OCC | -11 | 22* | -2 | 11 | 3 | 23* | 4
CCCCCCn1c(C)nc2c(c1=O)c1nc3ccccc3nc1n2/N=C/c1ccco1 | -6 | 25* | -1 | -1 | 4 | 0 | 2
NS(=O)(=O)c1ccc(-n2nc(C(=O)O)cc2-c2ccc(Cl)cc2)cc1 | -1 | -1 | -6 | -1 | -2 | . | .
COc1cc(OC)cc(C(=O)OCC(=O)NC(c2ccccc2)c2ccccc2)c1 | 3 | 13* | -7 | 11 | -1 | 2 | 7
CC(NC(=O)COC(=O)c1cc2ccccc2cc1O)c1ccccc1 (configuration not stated) | -6 | 18* | 2 | 7 | -3 | 12* | 7
Nc1ccc(-c2cc3ccccc3oc2=O)cc1 | -4 | -2 | -3 | -1 | 2 | . | .
C/C(=N/NC(=O)CSCc1ccc(Cl)cc1)c1cccc(NC(=O)c2ccccc2)c1 | -11 | 22* | -18 | 21 | 3 | 5 | 11
COc1cc(SC#N)ccc1N=Cc1c(C)[nH]n(-c2ccc(C)c(C)c2)c1=O | 20 | 12* | 10 | 4 | 8 | 9.3* | 15
COc1cccc(NCc2cc3c(C(C)(C)C)nn(-c4ccccc4)c3[nH]c2=O)c1 | -8 | 13* | -23 | 4 | -1 | 0 | 7
O=C(Nc1cccc(C(=O)N2CCOCC2)c1)C1CC1 | 2 | 0 | 4 | 4 | 5 | . | .
CCN1CCN(CCNC(=O)c2ccc(/C=C3\Sc4ccccc4N(Cc4ccccc4F)C3=O)cc2)CC1 | -15 | 12* | 55* | 1 | 17 | 17* | 3
Cc1c(Cc2ccccc2)sc(NC(=O)C(C)(C)C)c1C(N)=O | 33 | 0 | -5 | 10 | 4 | . | .
C=C/C(C)=C/CC1C(=C)CCC2C(C)(C(=O)O)CCCC12C (configuration not stated) | 2 | -1 | 2 | -2 | -13 | . | .
SMILES | PfGluPho inh | MC4R ag barr | B2AR ag | MC4R antag cAMP | ABHD5 PLIN5 PPI | MC4R barr conf | MOR-DOR barr ag
Cc1ccc(NC(=O)NC2CC(=O)N(c3ccc4c(c3)OCCO4)C2)cc1F (configuration not stated) | 3 | -2 | -11 | -2 | 3 | . | .
COc1cccc(C(=O)OCC(=O)N2CCc3ccccc3C2)c1 | 8 | -1 | 3 | 3 | 11 | . | .
O=C(Nc1cccc(C(F)(F)F)c1)c1cc(-c2ccc(F)cc2)on1 | 7 | 16* | 0 | 5 | -5 | 6 | 4
COc1ccc(OC)c(N(C)S(=O)(=O)c2ccc3c(c2)N(C(C)=O)CCO3)c1 | 5 | -2 | -2 | 1 | 3 | . | .
CCOC(=O)Nc1sc(C)c(C)c1C(=O)OCC | -16 | 10* | 1 | -6 | 8 | 1 | 3
CCN1C(=O)c2ccc(C(=O)Nc3cccc(C(=O)O)c3)cc2C1=O | -3 | 0 | -2 | 5 | -1 | . | .
O=C(CNC(=S)NC(=O)c1ccc(Br)o1)c1ccccc1 | -1 | 11* | -3 | 1 | -1 | 2 | 6
Cc1ccccc1CNC(=O)CC1C(=O)NCCN1CC1CCCCC1 (configuration not stated) | 8 | 0 | 1 | 9 | 4 | . | .
O=C(Cc1coc2ccc3ccccc3c12)Nc1nnc(C2CC2)s1 | -8 | 27* | 0 | -5 | -13 | 9.5* | 4
Cc1ccc(NCc2nnc(SCC(=O)c3ccc4c(c3)OCCO4)o2)c(C)c1 | -10 | 2 | 4 | -1 | 2 | . | .
CC1CCCCN1CCCNC(=O)c1ccc2nc(N3CCCCC3)sc2c1 (configuration not stated) | 11 | -2 | -2 | 5 | 6 | . | .
C[C@@H]1CN([C@@H](C)CO)S(=O)(=O)c2ccc(Br)cc2O[C@H]1CN(C)C(=O)c1ccccc1F | 11 | -1 | . | 0 | 8 | . | .
N#Cc1c(C(F)(F)F)cc(-c2cccs2)nc1SCc1cccnc1 | -11 | 12* | -12 | 4 | 7 | 1 | 1
NC(=O)Nc1ccc(C(=O)OCC(=O)Nc2ccc([N+](=O)[O-])cc2C(F)(F)F)cc1 | -5 | -1 | -6 | 11 | 1 | . | .
Nc1cccc(-c2nc3cc(S(=O)(=O)c4ccc5oc(-c6cccc(N)c6)nc5c4)ccc3o2)c1 | 4 | 14* | 18 | -2 | 2 | 5 | 8
CCc1nc2ccc(C(=O)N3CCCC(C(N)=O)C3)cn2c1N(C)Cc1ccc(OC)cc1 (configuration not stated) | . | -3 | . | 0 | 10 | . | .
N#CCC(=O)Nc1ccc(C(=O)NNC(=O)CCN2CCN(c3ccccc3)CC2)cc1 | -2 | 0 | -1 | -1 | 2 | . | .
